Only some compounds are listed: those with a hit (about 3.8% of all), similar ones and a draw of the others.
Kir21 inh – inhibitors of mouse Kir2.1 inward-rectifier potassium channel. HEK293-Kir2.1, FluxOR thallium flux fluorescence; active compounds read low. 310,000 tested, 0.85% active. P35561. B-score at 10 µM;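 active = fluorescence ratio B-score at or below minus 3 SD of library scores, with starting-brightness B-score within 2 SD, cut at about -4.2 in these data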;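 also: channel flux triggered by added potassium and thallium sulfate stimulus; B-score of peak minus minimum fluorescence over baseline after thallium stimulus; more negative B-score means stronger Kir2.1 block with less thallium influx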
hERG rescue – hERG (human) protection from proarrhythmic block; 310,000 tested, 0.51% active; Q12809; activation (rescue from dofetilide block), less the hit threshold, % at 10 µM; CHO-hERG, FluxOR thallium flux, dofetilide IC70 present; AID 1511;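 active = activation above the mean of controls blocked by dofetilide plus 5 SD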;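 also: thallium influx through hERG after potassium depolarization seen as dye fluorescence rise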
Target sequence (Q12809 whole entry, looked up): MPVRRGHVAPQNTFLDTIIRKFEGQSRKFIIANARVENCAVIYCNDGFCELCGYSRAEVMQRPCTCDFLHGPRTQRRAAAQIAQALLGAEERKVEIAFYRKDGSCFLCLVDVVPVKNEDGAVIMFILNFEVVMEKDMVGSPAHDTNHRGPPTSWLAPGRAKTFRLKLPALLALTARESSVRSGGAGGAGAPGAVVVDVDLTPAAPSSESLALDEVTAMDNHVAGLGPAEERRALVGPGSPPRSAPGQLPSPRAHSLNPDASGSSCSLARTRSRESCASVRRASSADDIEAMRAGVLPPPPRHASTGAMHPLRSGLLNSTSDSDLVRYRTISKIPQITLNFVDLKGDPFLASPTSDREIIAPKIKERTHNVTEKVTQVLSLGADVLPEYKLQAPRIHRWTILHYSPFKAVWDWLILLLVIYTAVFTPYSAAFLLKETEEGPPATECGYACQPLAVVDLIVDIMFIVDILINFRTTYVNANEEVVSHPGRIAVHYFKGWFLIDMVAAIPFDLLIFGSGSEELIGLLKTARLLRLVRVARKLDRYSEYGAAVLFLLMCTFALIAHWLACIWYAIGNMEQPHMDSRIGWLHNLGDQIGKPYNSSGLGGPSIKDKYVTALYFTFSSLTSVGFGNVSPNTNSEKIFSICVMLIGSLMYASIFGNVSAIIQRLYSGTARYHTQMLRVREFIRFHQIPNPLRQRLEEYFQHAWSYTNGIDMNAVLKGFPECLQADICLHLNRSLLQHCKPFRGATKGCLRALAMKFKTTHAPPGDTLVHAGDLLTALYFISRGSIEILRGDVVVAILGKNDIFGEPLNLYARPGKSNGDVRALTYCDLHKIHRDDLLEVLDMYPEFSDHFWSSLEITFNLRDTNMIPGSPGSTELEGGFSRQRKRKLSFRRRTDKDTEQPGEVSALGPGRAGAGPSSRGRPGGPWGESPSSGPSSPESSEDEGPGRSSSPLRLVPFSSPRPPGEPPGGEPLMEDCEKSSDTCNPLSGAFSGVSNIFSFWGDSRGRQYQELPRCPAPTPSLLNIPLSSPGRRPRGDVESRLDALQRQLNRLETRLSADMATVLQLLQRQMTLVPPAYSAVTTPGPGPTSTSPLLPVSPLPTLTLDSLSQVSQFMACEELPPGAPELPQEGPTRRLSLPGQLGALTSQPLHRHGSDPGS
KCNQ1 act – human KCNQ1 channel potentiation or activation | P51787 | B-score at 10 µM | CHO-K1 KCNQ1, thallium flux FluxOR fluorescence; active compounds read high | 310,000 tested, 0.35% active;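 active = fluorescence ratio B-score, a plate-corrected score, at least three library SD, with initial intensity B-score within 5 SD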
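System: CHO-K1 cells stably expressing KCNQ1 / Medium: assay buffer for compound exposure, DMSO matched across wells / Reagent: thallium- and potassium-containing depolarizing buffer / Compound: one concentration, matched DMSO / Incubation: 20 min compound pretreatment at room temperature / Measured by: kinetic FluxOR fluorescence, 10 s baseline plus 110 s post-stimulus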
KCNK3 block – human KCNK3 channel inhibition, primary screen | CHO-KCNK3 thallium flux, FluxOR fluorescence; active compounds read low | AID 602410 | B-score at 10 µM | 340,000 tested, 0.84% active | O14649;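 active = B-score under library mean minus 4 SD, starting fluorescence ratio at most library mean plus 5 SD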;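 also: more negative B-score means stronger inhibition of thallium flux through KCNK3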
KCNK9 block – human KCNK9 channel inhibition. Q9NPC2. B-score at 10 µM. AID 488922. 310,000 tested, 1.2% active. HEK293 KCNK9, FluxOR thallium flux fluorescence; active compounds read low;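 active = ratio B-score over 3 SD below the library mean, with starting fluorescence within 5 SD of its mean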;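 also: negative B-score means less thallium flux so channel inhibition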
KCNQ1 inh – human KCNQ1 channel inhibition | 310,000 tested, 1.3% active | AID 2642 | B-score at 10 µM | CHO-K1 KCNQ1, FluxOR thallium flux fluorescence; active compounds read high | P51787;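 active = compounds whose thallium flux B-score, printed positive for inhibition, exceeds three library SD while starting fluorescence stays within three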;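 also: channel opened by potassium depolarization with thallium stimulus after 20 min compound exposure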
KCNK9 inh conf – confirmation of human KCNK9 potassium channel inhibitors; HEK293 KCNK9 cells, FluxOR thallium flux fluorescence; shares compounds with KCNK9 block; 4,900 tested, 43% active; inhibition, % at 10 µM;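 active = thallium signal inhibited by more than 5 SD of the compound-free buffer control wells, on both duplicate plates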;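 also: 0% = assay buffer control wells without compound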
Kir2-1 spec – tests whether KCNK9 modulators also affect mouse Kir2.1. inhibition, % at 10 µM. 4,900 tested, 4% active. shares compounds with KCNK9 block. Kir2.1 cells, FluxOR thallium flux fluorescence. AID 492993;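 active = thallium signal drop more than 5 SD beyond the mean of the no-compound control wells, seen in both duplicate plates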;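 also: signal is fluorescence rise after thallium addition divided by baseline fluorescence; plate controls were assay buffer only for no effect and full block by chlorpromazine control for full effect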
KCNK9 uninduced – second counter-screen for KCNK9 modulators: effect in non-induced cells; inhibition, % at 10 µM; shares compounds with KCNK9 block; 4,900 tested, 40% active; non-induced KCNK9-HEK293, FluxOR thallium flux;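 active = thallium signal drop beyond 5 SD of the untreated control mean, on both duplicate plates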;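 also: plate controls were buffer only IC0 wells for no effect and SID17386958 at its maximal inhibitory level for full effect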
* hit, by the source's call.

CN(C)CC/C=C1\c2cc(F)ccc2CSc2ccccc21 was read as Kir21 inh -0.13, hERG rescue -6, KCNQ1 act inactive, KCNK3 block inactive, KCNK9 block inactive and KCNQ1 inh inactive.
Screening Cc1ccc(C(=O)NCCN2C3=NC[C@H](Cc4ccc(O)cc4)N3C[C@H]2Cc2ccc(O)cc2)cc1Br returned Kir21 inh 2.2, hERG rescue -14, KCNQ1 act inactive, KCNK3 block inactive, KCNK9 block inactive and KCNQ1 inh inactive.
`Cc1ccc(C)n1N1C(=O)/C(=C\c2ccc(Cl)cc2)SC1=S` gave Kir21 inh 1.3, hERG rescue -13, KCNQ1 act inactive, KCNK3 block inactive, KCNK9 block inactive, KCNQ1 inh inactive, KCNK9 inh conf inactive, Kir2-1 spec inactive and KCNK9 uninduced inactive.
O=C(Nc1ccccc1)c1ccccc1OCc1cccc([N+](=O)[O-])c1 was read as Kir21 inh 0.34, hERG rescue -11, KCNQ1 act inactive, KCNK3 block inactive, KCNK9 block -12*, KCNQ1 inh inactive, KCNK9 inh conf inactive, Kir2-1 spec inactive and KCNK9 uninduced 28%*.
Cc1sc2nc(-c3cccnc3)nc(Cl)c2c1-c1ccccc1 was read as Kir21 inh 0.49, hERG rescue -7, KCNQ1 act inactive, KCNK3 block inactive, KCNK9 block inactive, KCNQ1 inh inactive, KCNK9 inh conf inactive, Kir2-1 spec inactive and KCNK9 uninduced inactive.
Screening Cc1cc(C)c(S(=O)(=O)N2CCC(C(=O)NCc3ccc(Cl)cc3Cl)CC2)c(C)c1 returned Kir21 inh 0.38, hERG rescue -8, KCNQ1 act inactive, KCNK3 block inactive, KCNK9 block inactive, KCNQ1 inh inactive, KCNK9 inh conf inactive, Kir2-1 spec inactive and KCNK9 uninduced inactive.
For Cc1sc2nc(CSc3ccccc3)nc(N3CCN(C)CC3)c2c1C the results were Kir21 inh -4.7*, hERG rescue -19, KCNQ1 act inactive, KCNK3 block inactive, KCNK9 block inactive, KCNQ1 inh inactive, KCNK9 inh conf inactive, Kir2-1 spec inactive and KCNK9 uninduced 30%*.
For Cc1cc(C)n2nc(C(=O)OCC(=O)Nc3cc(Cl)ccc3C)nc2n1 the results were KCNK3 block inactive.
For COc1ccc(NC(C#N)c2ccccc2OCc2ccccc2)cc1 (centres undefined) the results were Kir21 inh 0.28, hERG rescue -7, KCNQ1 act inactive, KCNK3 block inactive, KCNK9 block -8.3*, KCNQ1 inh inactive, KCNK9 inh conf inactive, Kir2-1 spec inactive and KCNK9 uninduced 24%*.
`CCOc1cc(CN2CCCC(C(=O)c3cccc(C(F)(F)F)c3)C2)ccc1O` (centres undefined) gave Kir21 inh -0.7, hERG rescue -20, KCNQ1 act inactive, KCNK3 block inactive, KCNK9 block inactive, KCNQ1 inh inactive, KCNK9 inh conf inactive, Kir2-1 spec inactive and KCNK9 uninduced inactive.
Screening C/C(=N\NC(=O)c1ccccc1[N+](=O)[O-])c1ccc(Br)s1 returned Kir21 inh 0.45, hERG rescue -12, KCNQ1 act inactive, KCNK3 block inactive, KCNK9 block inactive and KCNQ1 inh inactive.
For Cc1ccc(N2CC(C(=O)OCc3nnc(-c4ccccc4)o3)CC2=O)cc1 (centres undefined) the results were Kir21 inh 0.12, hERG rescue -4, KCNQ1 act inactive, KCNK3 block inactive, KCNK9 block inactive and KCNQ1 inh inactive.
`O=C(c1ccccc1)c1ccc(OCCOCCN2CCN(Cc3ccccc3)CC2)cc1` gave Kir21 inh -1.9, hERG rescue -25, KCNQ1 act inactive, KCNK3 block inactive, KCNK9 block inactive, KCNQ1 inh inactive, KCNK9 inh conf inactive, Kir2-1 spec inactive and KCNK9 uninduced inactive.
Screening Cc1ccc(-c2nc3ncccc3o2)cc1NC(=O)COc1ccccc1 returned Kir21 inh 0.37, hERG rescue -3, KCNQ1 act inactive, KCNK3 block inactive, KCNK9 block inactive and KCNQ1 inh inactive.
For CCOc1ccc(Nc2nc(Cc3nnc(SCC(=O)c4ccc(C)c(C)c4)o3)cs2)cc1 the results were Kir21 inh -0.01, hERG rescue -6, KCNQ1 act inactive, KCNK3 block inactive, KCNK9 block inactive, KCNQ1 inh inactive, KCNK9 inh conf inactive, Kir2-1 spec inactive and KCNK9 uninduced inactive.
`CCOc1cc(/C=N/N=C2/NC(=O)C(CC(=O)O)S2)ccc1OCc1ccc(Cl)cc1Cl` (centres undefined) gave Kir21 inh -2.1, hERG rescue -5, KCNQ1 act inactive, KCNK3 block inactive, KCNK9 block inactive, KCNQ1 inh inactive, KCNK9 inh conf inactive, Kir2-1 spec inactive and KCNK9 uninduced inactive.
Screening Cc1ccccc1OCc1nc2ccccc2c(=O)n1/N=C/c1cccc([N+](=O)[O-])c1 returned Kir21 inh 2.7, hERG rescue -9, KCNQ1 act inactive, KCNK3 block inactive, KCNK9 block -8.8*, KCNQ1 inh inactive, KCNK9 inh conf inactive, Kir2-1 spec inactive and KCNK9 uninduced inactive.
Cc1cc(C)cc(C(=O)N(CCc2ccccc2)C2CC3CCC(C2)N3C)c1 (centres undefined) was read as Kir21 inh -0.95, hERG rescue -4, KCNQ1 act inactive, KCNK3 block inactive, KCNK9 block inactive, KCNQ1 inh inactive, KCNK9 inh conf inactive, Kir2-1 spec inactive and KCNK9 uninduced inactive.
Screening O=C1N/C(=N/S(=O)(=O)Cc2ccccc2)S/C1=C/c1ccc2c(c1)OCO2 returned Kir21 inh 0.45, hERG rescue -21, KCNQ1 act inactive, KCNK3 block inactive, KCNK9 block inactive, KCNQ1 inh inactive, KCNK9 inh conf inactive, Kir2-1 spec inactive and KCNK9 uninduced inactive.
CCOC(=O)c1cnc(SC)nc1Sc1ccccc1 was read as Kir21 inh 0.42, hERG rescue 0, KCNQ1 act inactive, KCNK3 block inactive, KCNK9 block inactive and KCNQ1 inh inactive.
For N#Cc1cccc(NC(=O)c2ccccc2C(=O)O)c1 the results were Kir21 inh -1, hERG rescue -7, KCNQ1 act inactive, KCNK3 block inactive, KCNK9 block inactive and KCNQ1 inh inactive.

Screens from PubChem BioAssay.
